Assay results reported in ChEMBL document CHEMBL1129044, “Potent, selective tetrahydro-beta-carboline antagonists of the serotonin 2B (5HT2B) contractile receptor in the rat stomach fundus” (J Med Chem, 1996).

Key:
[1] = biological target: 5-hydroxytryptamine receptor 2B (Rattus norvegicus) (UniProt P30994); experiment: Binding affinity analysed for 5-HT 2B receptor in rat stomach fundus; assay type: tissue-based
In short: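 Rat stomach fundus strips (5HT2B): isometric contraction recorded as grams of force. Control cumulative serotonin concentration–response curve, then 1 h incubation with a single antagonist concentration per tissue, then serotonin curve repeated. K_B = [B]/(dose ratio − 1), where dose ratio is agonist ED50 with antagonist over control ED50. Reported as −log K_B.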

[2] = organism: Rattus norvegicus; experiment: Relative binding to serotonin receptors 5-HT-2B to 5-HT2C (Ratio of […] Ki)
[3] = biological target: Serotonin receptor 2a and 2b (5HT2A and 5HT2B) (Rattus norvegicus) (UniProt P30994+P14842); experiment: Relative binding to serotonin receptors 5-HT-2B and 5-HT-2A (Ratio of […] Ki); assay type: protein assay
[4] = biological target: 5-HT2C receptor (Mus musculus); experiment: Binding affinity towards 5-HT 2C receptor of mouse
[5] = biological target: T1, 5-hydroxytryptamine receptor 2A (Rattus norvegicus, UniProt P14842); experiment: Binding affinity for 5-HT 2A in rat […]; assay type: tissue-based
[6] = biological target: 5-hydroxytryptamine receptor 2A (Rattus norvegicus) (UniProt P14842)
[7] = biological target: T1, 5-hydroxytryptamine receptor 2A; experiment: Binding affinity analysed on 5-HT 2A in rat […].; assay type: tissue-based
[8] = biological target: 5-hydroxytryptamine receptor 2A (Rattus norvegicus) (UniProt P14842); experiment: Binding affinity analysed towards 5-HT 2A in rat jugular vein
In short: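 Rat external jugular vein (5HT2A), cannulated in situ and kept in Krebs' bicarbonate buffer; isometric contraction recorded. Control cumulative serotonin curve, 1 h with one antagonist concentration per tissue, serotonin curve repeated. K_B = [B]/(dose ratio − 1) from the agonist ED50 shift. Expressed as −log K_B.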

[9] = biological target: 5-hydroxytryptamine receptor 2A (Rattus norvegicus) (UniProt P14842); remark: listed apart in the source

Chain of Serotonin receptor 2a and 2b (5HT2A and 5HT2B) (Rattus norvegicus) (P14842 whole entry, looked up): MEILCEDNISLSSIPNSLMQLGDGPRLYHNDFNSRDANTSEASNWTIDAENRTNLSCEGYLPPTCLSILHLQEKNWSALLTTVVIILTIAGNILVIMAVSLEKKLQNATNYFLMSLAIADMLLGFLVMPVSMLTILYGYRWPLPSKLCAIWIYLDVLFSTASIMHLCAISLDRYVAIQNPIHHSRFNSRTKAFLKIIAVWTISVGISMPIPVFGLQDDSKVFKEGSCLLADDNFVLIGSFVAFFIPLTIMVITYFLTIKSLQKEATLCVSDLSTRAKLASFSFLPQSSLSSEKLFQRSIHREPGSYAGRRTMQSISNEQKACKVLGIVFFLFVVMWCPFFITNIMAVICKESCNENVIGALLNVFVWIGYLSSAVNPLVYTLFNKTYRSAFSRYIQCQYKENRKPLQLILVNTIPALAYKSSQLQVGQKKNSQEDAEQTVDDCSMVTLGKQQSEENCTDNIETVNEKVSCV
Chain of Serotonin receptor 2a and 2b (5HT2A and 5HT2B) (Rattus norvegicus) (P30994 whole entry, looked up): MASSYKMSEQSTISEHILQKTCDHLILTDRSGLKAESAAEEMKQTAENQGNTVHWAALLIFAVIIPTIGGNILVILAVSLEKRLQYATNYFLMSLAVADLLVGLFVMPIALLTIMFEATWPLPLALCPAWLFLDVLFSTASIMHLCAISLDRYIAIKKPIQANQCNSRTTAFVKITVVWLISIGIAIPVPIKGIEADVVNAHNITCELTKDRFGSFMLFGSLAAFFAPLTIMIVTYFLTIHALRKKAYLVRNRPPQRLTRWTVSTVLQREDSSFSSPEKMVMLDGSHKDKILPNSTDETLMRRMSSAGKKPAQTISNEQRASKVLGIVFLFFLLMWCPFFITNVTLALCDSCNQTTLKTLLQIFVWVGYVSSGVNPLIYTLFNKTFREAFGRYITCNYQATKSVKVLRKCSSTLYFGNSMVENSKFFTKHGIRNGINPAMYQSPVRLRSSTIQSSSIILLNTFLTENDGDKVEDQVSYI
Chain of 5-hydroxytryptamine receptor 2A (Rattus norvegicus) (P14842 whole entry): as the sequence (P14842 whole entry, looked up) above
T1 sequence (P14842 whole entry): as the sequence (P14842 whole entry, looked up) above
Chain of 5-hydroxytryptamine receptor 2B (Rattus norvegicus) (P30994 whole entry): as the sequence (P30994 whole entry, looked up) above

Structure (SMILES)	-Log KB [1]	other results
c1ccc2c3c([nH]c2c1)C(Cc1ccc2c(c1)OCO2)NCC3 (stereo unspecified)	8.4	
Cn1ccc2cc3c(cc21)CCN3C(=O)Nc1cccnc1	8.48	
COc1ccc(CC2NCCc3c2[nH]c2ccccc32)cc1 (stereo unspecified)	8.09	
COC1=CC=C(CC2NCCc3c2n(C)c2ccc(C)cc32)CC1OC (stereo unspecified)	< 7.52	
Cc1ccc2[nH]c3c(c2c1)CCNC3Cc1ccc(C)c(C)c1 (stereo unspecified)	9.06	
COc1ccc(CC2NCCc3c2[nH]c2cc(C)cc(C)c32)cc1OC (stereo unspecified)	9.34	
Cc1ccc2[nH]c3c(c2c1)CCN(C)C3Cc1cccc2ccccc12 (stereo unspecified)	7.52	
COc1ccc(CC2c3[nH]c4ccc(C)cc4c3CCN2C)c(Cl)c1OC (stereo unspecified)	8.4	
COc1ccc(CC2NCCc3c2[nH]c2c(C)c(C)ccc32)cc1OC (stereo unspecified)	10.1	Ratio [2]: 102; Ratio [3]: 115; Ki [4]: 7.76 nM; Ki [5]: 8.71 nM
COc1ccc2c3c([nH]c2c1)C(Cc1ccc(OC)c(OC)c1)NCC3 (stereo unspecified)	7.31	
COc1cc(CC2NCCc3c2[nH]c2ccc(C)cc32)cc(I)c1OC (stereo unspecified)	8.12	
COc1ccc(CC2NCCc3c2[nH]c2cc(C)c(C)cc32)cc1OC (stereo unspecified)	9.71	Ki [5]: 4.68 nM
COc1ccc(CC2NCC(C)c3c2[nH]c2c(C)cccc32)cc1OC (stereo unspecified)	9.29	
COc1ccc(CC2NCCc3c2[nH]c2ccc(Br)cc32)cc1OC (stereo unspecified)	8.8	
Brc1cccc2c1NC1C(Cc3cccc4ccccc34)NCCC21 (stereo unspecified)	9.1	
CCc1ccc2c(c1)C1CCNC(Cc3cccc4ccccc34)C1N2 (stereo unspecified)	9.65	
c1ccc2c3c([nH]c2c1)CNCC3	< 5.52	
COc1ccc(CC2NCCc3c2[nH]c2ccc(C(C)C)cc32)cc1OC (stereo unspecified)	8.5	
CCOc1ccc(CC2NCCc3c2[nH]c2ccccc32)cc1OCC (stereo unspecified)	8.57	
COc1cc2c(cc1OC)CN1CCc3c([nH]c4ccccc34)[C@@H]1C2	< 6.52	
COc1ccc(CC2NCCc3c2[nH]c2ccc(SC)cc32)cc1OC (stereo unspecified)	9.56	
COc1ccc(CC2NCCc3c2[nH]c2c(Br)c(C)ccc32)cc1OC (stereo unspecified)	9.02	Ratio [2]: 2.14; Ratio [3]: 3.09; Ki [4]: 2.04 nM; Ki [5]: 2.95 nM
COc1ccc(CC2(C)NCCc3c2[nH]c2ccc(C)cc32)cc1OC (stereo unspecified)	< 7.52	
COc1ccc(CC2NCCc3c2[nH]c2ccc(C)cc32)c(Cl)c1OC (stereo unspecified)	9.8	-Log KB [6]: 8.14; Ki [5]: 19.5 nM
COc1ccc(CC2NCCc3c2[nH]c2ccc(C)cc32)c(Br)c1OC (stereo unspecified)	9.7	Ratio [2]: 93.3; Ratio [3]: 83.2; Ki [4]: 18.6 nM; Ki [5]: 16.6 nM
O=C(O)c1ccc2c(c1)C1CCNC(Cc3cccc4ccccc34)C1N2 (stereo unspecified)	< 7.5	

Structure (SMILES)	-Log KB [1]	other results
COc1ccc(CC2NCCc3c2[nH]c2ccc(OCc4ccccc4)cc32)cc1OC (stereo unspecified)	6.73	
Cc1ccc2[nH]c3c(c2c1)CCNC3Cc1cc(F)cc(F)c1 (stereo unspecified)	9.05	
Cc1ccc2[nH]c3c(c2c1)CCNC3Cc1cccc(C(F)(F)F)c1 (stereo unspecified)	8.91	
COc1ccc(CC2NCCc3c2[nH]c2ccc(C)cc32)cc1O (stereo unspecified)	9.23	
COc1ccc(CC2NCCc3c2[nH]c2ccc(C)cc32)c([N+](=O)[O-])c1OC (stereo unspecified)	9.16	
COc1ccc(CC2NCCc3c2[nH]c2ccc(C)cc32)cc1OC (stereo unspecified)		Ki [5]: 22.4 nM
COc1ccc(CC2NCCc3c2[nH]c2ccc(C)cc32)cc1F (stereo unspecified)	9.42	
COc1cc(CC2NCCc3c2[nH]c2ccccc32)cc(OC)c1OC (stereo unspecified)	8.1	
COc1ccc(CC2NCCc3c2[nH]c2ccc(C4CCCCC4)cc32)cc1OC (stereo unspecified)	< 7.5	
COc1cc(CC2NCCc3c2[nH]c2ccc(C)cc32)cc(N)c1OC (stereo unspecified)	8.89	
COc1ccc(C2NCCc3c2[nH]c2ccccc32)cc1OC (stereo unspecified)	< 6.53	
COc1cccc2c1NC1C(Cc3cccc4ccccc34)NCCC21 (stereo unspecified)	9.72	
c1ccc2cc(CC3NCCc4c3[nH]c3ccccc43)ccc2c1 (stereo unspecified)	7.84	
Clc1ccc(CC2NCCc3c2[nH]c2ccccc32)cc1Cl (stereo unspecified)	8.22	
COc1cccc(CC2NCCc3c2[nH]c2ccccc32)c1 (stereo unspecified)	8.04	
COc1ccc2[nH]c3c(c2c1)CCNC3Cc1ccc(OC)c(OC)c1 (stereo unspecified)	8.48	
Cc1ccc2c(c1Br)NC1C(Cc3cccc4ccccc34)NCCC21 (stereo unspecified)	8.56	
COc1cc(CC2NCCc3c2[nH]c2ccc(C)cc32)cc([N+](=O)[O-])c1OC (stereo unspecified)	8.55	
Clc1ccc2c(c1)C1CCNC(Cc3cccc4ccccc34)C1N2 (stereo unspecified)	9.16	
COc1ccc(CC2NCCc3c2[nH]c2c(C)cc(C)cc32)cc1OC (stereo unspecified)	9.61	
COc1ccc(CC2c3c(c4cc(C)ccc4n3C)CCN2C)c(Cl)c1OC (stereo unspecified)	< 7.52	
COc1ccc(CC2NCCc3c2[nH]c2c3ccc3ccccc32)cc1OC (stereo unspecified)	9.22	
COc1ccc(CC2NCCc3c2[nH]c2ccc(-c4ccccc4)cc32)cc1OC (stereo unspecified)	< 7	
COc1ccc(CC2NCCc3c2[nH]c2c(Br)cc(C)cc32)cc1OC (stereo unspecified)	8.92	
CN1CC[C@@H]2CN3CCc4cccc(c43)[C@@H]2C1	7.34	Ki [7]: 631 nM
Cc1ccc2[nH]c3c(c2c1)CCNC3Cc1ccc(F)c(F)c1 (stereo unspecified)	8.47	

Structure (SMILES)	-Log KB [1]	other results
Cc1ccc2[nH]c3c(c2c1)CCNC3CC1CCCCC1 (stereo unspecified)	8.32	
COc1ccc(CC2NCCc3c2[nH]c2ccc(Cl)cc32)cc1OC (stereo unspecified)	8.36	
COc1ccc(CC2NCCc3c2[nH]c2ccc(F)cc32)cc1OC (stereo unspecified)	8.49	
CCc1ccc2[nH]c3c(c2c1)CCNC3Cc1ccc(OC)c(OC)c1 (stereo unspecified)	9.46	
COc1ccc(CC2NCCc3c2[nH]c2ccccc32)cc1OC (stereo unspecified)	9.17	Ratio [2]: 186; -Log KB [8]: 7.43; Ratio [3]: 97.7; Ki [4]: 126 nM; Ki [5]: 66.1 nM
Cn1ccc2cc(NC(=O)Nc3cccnc3)ccc21	7.4	Ratio [2]: 3.5; Ratio [3]: > 158; Ki [5]: > 6310 nM
CCCCc1ccc2[nH]c3c(c2c1)CCNC3Cc1ccc(OC)c(OC)c1 (stereo unspecified)	< 7.5	
COc1ccc(OC)c(CC2NCCc3c2[nH]c2ccccc32)c1 (stereo unspecified)	7.75	
COc1ccc(CC2NCCc3c2[nH]c2ccc(I)cc32)cc1OC (stereo unspecified)	9.52	
COc1ccc(CC2NCCc3c2[nH]c2ccc(C)cc32)c(N)c1OC (stereo unspecified)	9.02	
c1ccc2c3c([nH]c2c1)[C@@H]1C[C@@H]2CCCC[C@H]2CN1CC3	7.26	
COc1ccc(CC2NCCc3c2[nH]c2ccc(C)c(F)c32)cc1OC (stereo unspecified)	9.3	
CCCc1ccc2[nH]c3c(c2c1)CCNC3Cc1ccc(OC)c(OC)c1 (stereo unspecified)	8.64	
Cc1ccc(CC2NCCc3c2[nH]c2ccccc32)cc1 (stereo unspecified)	7.84	
COc1ccc(CCC2NCCc3c2[nH]c2ccccc32)cc1OC (stereo unspecified)	7.07	
Cc1cc(NC(=O)Nc2ccc3c(ccn3C)c2)sn1	7.95	
COc1ccc(CC2NCCc3c2[nH]c2c(C)cccc32)cc1OC (stereo unspecified)	9	
COC(=O)[C@@H]1[C@H]2C[C@H]3c4[nH]c5ccccc5c4CCN3C[C@@H]2CC[C@@H]1O	6.92	-Log KB [9]: 6.37
c1ccc2c(CC3NCCc4c3[nH]c3ccccc43)cccc2c1 (stereo unspecified)	9.35	
c1ccc(CC2NCCc3c2[nH]c2ccccc32)cc1 (stereo unspecified)	7.61	
COc1ccc(CC2NCCc3c2[nH]c2ccccc32)c(Cl)c1OC (stereo unspecified)	9.27	
COc1ccc(CC2NCCc3c2[nH]c2c(F)cc(F)cc32)cc1OC (stereo unspecified)	9.6	
COc1ccc(CN2CCc3c([nH]c4ccccc34)C2)cc1OC	< 5.52	
Cc1cc(Br)c2c(c1)C1CCNC(Cc3cccc4ccccc34)C1N2 (stereo unspecified)	8.82	
